Data on two molecules can be found in ChEMBL document CHEMBL2062375, “Discovery of an orally efficacious inhibitor of anaplastic lymphoma kinase” (J Med Chem, 2012).

Structures are written as SMILES. The source made the active and inactive calls. The rule behind the calls is not given here.

Data set [1] is described as follows: Cmax in rat at 10 mg/kg, po. The format is ADME, organism-based. Set-up: dose 10 mg/kg, route oral. Particulars: in vivo. Summed up:
(§1)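 Rat oral dose escalation at 10, 30, 55 and 100 mg/kg. Gavage at 5 mL/kg in 40% HPβCD after an overnight fast. Serial tail-vein blood was drawn into heparinized tubes. Plasma was protein-precipitated with acetonitrile and assayed by LC-MS/MS. Cmax and AUC0–12 were derived noncompartmentally; n = 2 at 10 mg/kg.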

A short description of data set [2]: Cmax in rat at 30 mg/kg, po. The note with it: in vivo. It counts as ADME, organism-based. Set-up: dose 30 mg/kg, route oral. Summed up: as §1
Data set [3] can be described thus: Cmax in rat at 55 mg/kg, po. The format is ADME, organism-based. Set-up: dose 55 mg/kg, route oral. The note with it: in vivo. Summed up:
as §1

Data set [4] is described as follows: Cmax in rat at 100 mg/kg, po. The format is ADME, organism-based. Set-up: dose 100 mg/kg, route oral. The note with it: in vivo. Summed up: as §1
Data set [5] can be described thus: AUC (0 to 12 hrs) in rat 10 mg/kg, po. It counts as ADME, organism-based. Set-up: time < 12 hr, dose 10 mg/kg, route oral. The note with it: plasma. Summed up:
as §1

Data set [6] is described as follows: AUC (0 to 12 hrs) in rat 30 mg/kg, po. It counts as ADME, organism-based. Set-up: time < 12 hr, dose 30 mg/kg, route oral. The note with it: plasma. Summed up:
as §1

Data set [7] in a line: AUC (0 to 12 hrs) in rat 55 mg/kg, po. It counts as ADME, organism-based. Set-up: time < 12 hr, dose 55 mg/kg, route oral. Particulars: plasma. Summed up:
as §1

The nature of data set [8]: AUC (0 to 12 hrs) in rat 100 mg/kg, po. Set-up: time < 12 hr, dose 100 mg/kg, route oral. The note with it: plasma. It counts as ADME, organism-based. Summed up: as §1
Data set [9] has as its system KARPAS-299. The experiment in a line: Antitumor activity against human KARPAS299 cells expressing NPM-ALK xenografted in SCID mouse assessed as tumor stasis up to 100 mg/kg, po bid for 12 days. It counts as functional, organism-based. Set-up: dose 100 mg/kg.
Data set [10] concerns Rattus norvegicus. In words: Ratio of Cmax at 10 mg/kg, po to Cmax at 100 mg/kg, po in rat. It counts as ADME, organism-based. Particulars: in vivo. Summed up: (§2)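 Oral dose-escalation PK study in rats at 10, 30, 55 and 100 mg/kg. […] The ratio compares the 10 mg/kg value with the 100 mg/kg value.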
Data set [11] relates to Rattus norvegicus. The experiment in a line: Ratio of AUC (0 to 12 h) at 10 mg/kg, po to AUC (0 to 12 h) at 100 mg/kg, po in rat. The format is ADME, organism-based. The note with it: in vivo. Summed up: as §2
For data set [12], the target named is T1, ALK tyrosine kinase receptor (Homo sapiens, UniProt Q9UM73). In words: Inhibition of ALK tyrosine phosphorylation in human Karpas-299 cells after 2 hrs in presence of mouse plasma. It counts as cell-based.
T1 sequence (Q9UM73 whole entry, the tested form may be a part): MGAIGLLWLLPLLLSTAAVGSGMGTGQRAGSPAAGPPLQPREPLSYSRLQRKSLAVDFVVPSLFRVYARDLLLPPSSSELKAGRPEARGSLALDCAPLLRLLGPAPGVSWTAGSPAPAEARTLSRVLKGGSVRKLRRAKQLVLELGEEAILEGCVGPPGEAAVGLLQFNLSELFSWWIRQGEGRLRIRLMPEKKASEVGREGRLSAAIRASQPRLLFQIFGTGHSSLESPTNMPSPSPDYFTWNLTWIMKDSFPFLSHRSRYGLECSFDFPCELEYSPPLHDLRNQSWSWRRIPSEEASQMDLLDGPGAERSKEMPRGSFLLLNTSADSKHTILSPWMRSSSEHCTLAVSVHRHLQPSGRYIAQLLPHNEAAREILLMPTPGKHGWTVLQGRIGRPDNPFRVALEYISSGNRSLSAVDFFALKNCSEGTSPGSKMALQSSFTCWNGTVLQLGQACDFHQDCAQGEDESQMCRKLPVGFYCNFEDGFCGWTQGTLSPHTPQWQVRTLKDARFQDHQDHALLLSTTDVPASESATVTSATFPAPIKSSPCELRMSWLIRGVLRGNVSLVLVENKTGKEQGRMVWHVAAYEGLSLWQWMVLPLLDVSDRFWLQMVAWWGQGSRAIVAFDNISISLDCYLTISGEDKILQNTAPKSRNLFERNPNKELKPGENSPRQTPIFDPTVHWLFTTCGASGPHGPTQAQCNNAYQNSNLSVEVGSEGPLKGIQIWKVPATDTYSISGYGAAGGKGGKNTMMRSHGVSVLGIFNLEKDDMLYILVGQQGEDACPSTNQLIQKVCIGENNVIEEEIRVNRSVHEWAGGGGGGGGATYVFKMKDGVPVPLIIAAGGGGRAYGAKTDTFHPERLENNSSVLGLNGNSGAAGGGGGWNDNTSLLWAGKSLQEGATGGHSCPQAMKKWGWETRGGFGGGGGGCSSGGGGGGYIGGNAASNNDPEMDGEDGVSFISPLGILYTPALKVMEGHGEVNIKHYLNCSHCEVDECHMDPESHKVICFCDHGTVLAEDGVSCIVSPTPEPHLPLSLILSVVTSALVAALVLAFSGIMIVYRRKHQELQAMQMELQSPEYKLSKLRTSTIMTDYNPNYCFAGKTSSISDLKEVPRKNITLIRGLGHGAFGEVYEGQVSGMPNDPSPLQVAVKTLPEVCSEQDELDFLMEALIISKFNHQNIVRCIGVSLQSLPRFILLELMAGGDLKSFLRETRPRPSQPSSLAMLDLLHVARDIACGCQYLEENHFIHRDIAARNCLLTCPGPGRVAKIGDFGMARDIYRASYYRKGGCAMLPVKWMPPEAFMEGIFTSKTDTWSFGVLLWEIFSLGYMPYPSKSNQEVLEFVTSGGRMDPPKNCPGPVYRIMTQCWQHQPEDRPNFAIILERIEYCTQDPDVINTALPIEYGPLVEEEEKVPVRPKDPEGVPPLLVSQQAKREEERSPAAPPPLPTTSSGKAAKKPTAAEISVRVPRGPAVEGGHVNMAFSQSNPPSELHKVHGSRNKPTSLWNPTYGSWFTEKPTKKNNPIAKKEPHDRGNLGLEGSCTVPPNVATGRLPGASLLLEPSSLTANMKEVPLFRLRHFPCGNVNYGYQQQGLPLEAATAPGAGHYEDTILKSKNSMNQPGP
Data set [13] addresses T1, ALK tyrosine kinase receptor. The experiment in a line: Inhibition of human ALK cytoplasmic domain expressed in baculovirus using GST-PLCgamma as substrate preincubated for 15 mins before substrate addition measured after 1 hr by time resolved fluorescence assay.

Take `CCN1C(=O)CCCc2c1ccc(Nc1ncc(Cl)c(N[C@H]3[C@@H](C(N)=O)[C@@H]4C=C[C@H]3C4)n1)c2OC`: the highest concentration (Cmax) is 925 ng/mL in data set [1], 1360 ng/mL in data set [2], 1450 ng/mL in [3] and 1550 ng/mL in [4]. Further, the area under the curve AUC(0-t) at 12 h in [5] was 6020 ng·h/mL; in [6], 11800 ng·h/mL; in data set [7], 13800 ng·h/mL; in data set [8], 14000 ng·h/mL. Also, in data set [9], the result was Active. For the same molecule, the Ratio in data set [10] and in data set [11] was 2 in each case. Moreover, the concentration for half-maximal inhibition (IC50) in data set [12] came out at 45 nM.

Turning to `COc1c(Nc2ncc(Cl)c(N[C@H]3[C@@H](C(N)=O)[C@@H]4C=C[C@H]3C4)n2)ccc2c1CC[C@H](N1CCOCC1)CC2`, the IC50 in [13] was found to be 35 nM; in data set [12] it was 120 nM.
